# ChEMBL document CHEMBL1154067, “Antiviral and cytotoxic activities of aminoarylazo compounds and aryltriazene derivatives” (Bioorg Med Chem, 2009)
# Active and inactive are the calls of the source. No rule for the calls is given here.
# Tested on: MT4
# Experiment: Cytotoxicity against human MT4 cells after 96 hrs by MTT assay
# Format: cell-based
# Settings: mt4, 96 h
# How it was run: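 Exponentially growing mock-infected MT-4 seeded at 1 × 10^5 cells/mL in RPMI-1640 with 10% FCS, penicillin and streptomycin. Incubated with or without serial compound dilutions at 37 °C, 5% CO2. Viability by MTT after 96 h. CC50 = concentration reducing viability 50%.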
row,SMILES,CC50 [µM]
1,FC(F)(F)c1cccc(/N=N/N2CCCC2)c1,> 100
2,O=c1cccc2n1CC1CC2CN(/N=N/c2cccc([N+](=O)[O-])c2)C1 (stereo unspecified),> 100
3,CCOC(=O)N1CCN(/N=N/c2ccccc2)CC1,100
4,Brc1cccc(/N=N/N2CCCC2)c1,> 100
5,Clc1ccc(/N=N/N2CCCC2)cc1,> 100
6,Brc1ccc(/N=N/N2CCCC2)cc1,> 100
7,c1ccc(/N=N/N2CCN(c3ccccc3)CC2)cc1,33

# Tested on: not listed separately
# Experiment: Cytotoxicity against MDBK cells after 48 to 96 hrs by MTT assay
# Format: cell-based, Bos taurus
# Settings: cattle, mdbk
# How it was run: (§1)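 Mock-infected cells in maintenance medium, MDBK at 6 × 10^5 and BHK at 1 × 10^6 cells/mL initial density, with or without serial compound dilutions. Run in parallel with antiviral assays. Viability by MTT after 48–96 h at 37 °C, 5% CO2. CC50 = concentration reducing viability 50%.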
row,SMILES,CC50 [µM]
1,FC(F)(F)c1cccc(/N=N/N2CCCC2)c1,> 100
2,O=c1cccc2n1CC1CC2CN(/N=N/c2cccc([N+](=O)[O-])c2)C1 (stereo unspecified),> 100
3,CCOC(=O)N1CCN(/N=N/c2ccccc2)CC1,> 100
4,Brc1cccc(/N=N/N2CCCC2)c1,> 100
5,Clc1ccc(/N=N/N2CCCC2)cc1,> 100
6,Brc1ccc(/N=N/N2CCCC2)cc1,> 100
7,c1ccc(/N=N/N2CCN(c3ccccc3)CC2)cc1,> 100

# Tested on: Yellow fever virus
# Experiment: Antiviral activity against Yellow fever virus infected in BHK-21 cells assessed as inhibition of virus-induced cytopathicity after 3 to 4 days by MTT assay
# Format: functional, organism-based
# Settings: not given
row,SMILES,EC50 [µM]
1,FC(F)(F)c1cccc(/N=N/N2CCCC2)c1,> 100
2,O=c1cccc2n1CC1CC2CN(/N=N/c2cccc([N+](=O)[O-])c2)C1 (stereo unspecified),> 100
3,CCOC(=O)N1CCN(/N=N/c2ccccc2)CC1,> 100
4,Brc1cccc(/N=N/N2CCCC2)c1,> 100
5,Clc1ccc(/N=N/N2CCCC2)cc1,> 100
6,Brc1ccc(/N=N/N2CCCC2)cc1,> 100
7,c1ccc(/N=N/N2CCN(c3ccccc3)CC2)cc1,> 100

# Tested on: Mammalian orthoreovirus 1
# Experiment: Antiviral activity against Reovirus-1 infected in BHK-21 cells assessed as inhibition of virus-induced cytopathicity after 3 to 4 days by MTT assay
# Format: functional, organism-based
# Settings: Mammalian orthoreovirus 1, BHK-21
# How it was run: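 BHK-21 cells seeded at 5 × 10^4 cells/well, grown overnight to confluent monolayers at 37 °C in 5% CO2, then infected at m.o.i. 0.01 in serum-free medium. One hour later, MEM Earle's with 1% final inactivated FCS added, with or without serial compound dilutions. Viability read by MTT after 3–4 days at 37 °C. EC50 is the concentration giving 50% protection from cytopathogenicity.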
row,SMILES,EC50 [µM]
1,FC(F)(F)c1cccc(/N=N/N2CCCC2)c1,> 100
2,O=c1cccc2n1CC1CC2CN(/N=N/c2cccc([N+](=O)[O-])c2)C1 (stereo unspecified),80
3,CCOC(=O)N1CCN(/N=N/c2ccccc2)CC1,> 100
4,Brc1cccc(/N=N/N2CCCC2)c1,> 100
5,Clc1ccc(/N=N/N2CCCC2)cc1,> 100
6,Brc1ccc(/N=N/N2CCCC2)cc1,> 100
7,c1ccc(/N=N/N2CCN(c3ccccc3)CC2)cc1,> 100

# Tested on: Vero
# Experiment: Cytotoxicity against african green monkey Vero 76 cells by crystal violet staining
# Format: cell-based
# Settings: chlorocebus sabaeus, vero
# How it was run: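 Mock-infected Vero 76 seeded at 4 × 10^5 cells/mL, run in parallel with plaque assays, with or without serial compound dilutions. Cell number of monolayers determined by crystal violet staining. CC50 = concentration reducing viable cell number 50%.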
row,SMILES,CC50 [µM]
1,FC(F)(F)c1cccc(/N=N/N2CCCC2)c1,> 100
2,O=c1cccc2n1CC1CC2CN(/N=N/c2cccc([N+](=O)[O-])c2)C1 (stereo unspecified),90
3,CCOC(=O)N1CCN(/N=N/c2ccccc2)CC1,90
4,Brc1cccc(/N=N/N2CCCC2)c1,≥ 100
5,Clc1ccc(/N=N/N2CCCC2)cc1,> 100
6,Brc1ccc(/N=N/N2CCCC2)cc1,≥ 100
7,c1ccc(/N=N/N2CCN(c3ccccc3)CC2)cc1,≥ 100

# Tested on: Coxsackievirus B2
# Experiment: Antiviral activity against Coxsackie virus type B2 virus infected in african green monkey Vero-76 cells after 3 days by plaque reduction assay
# Format: functional, organism-based
# Settings: Enterovirus B, Vero 76, 72 h
# How it was run: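 Vero 76 cells seeded at 2 × 10^5 cells/well, grown overnight to confluence at 37 °C in 5% CO2, then infected at 50–100 PFU/well. Unadsorbed virus removed. Overlay of DMEM with 1% inactivated FCS and 0.75% methylcellulose, with or without serial compound dilutions. After 3 days at 37 °C, fixed and stained with crystal violet in PBS/50% ethanol; plaques counted. EC50 is the concentration reducing plaque number by 50%.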
row,SMILES,EC50 [µM]
1,FC(F)(F)c1cccc(/N=N/N2CCCC2)c1,> 100
2,O=c1cccc2n1CC1CC2CN(/N=N/c2cccc([N+](=O)[O-])c2)C1 (stereo unspecified),> 90
3,CCOC(=O)N1CCN(/N=N/c2ccccc2)CC1,30
4,Brc1cccc(/N=N/N2CCCC2)c1,> 100
5,Clc1ccc(/N=N/N2CCCC2)cc1,> 100
6,Brc1ccc(/N=N/N2CCCC2)cc1,> 100
7,c1ccc(/N=N/N2CCN(c3ccccc3)CC2)cc1,> 100

# Tested on: Respiratory syncytial virus
# Experiment: Antiviral activity against Respiratory syncytial virus A2 infected in Vero-76 cells after 5 days by plaque reduction assay
# Format: functional, organism-based
# Settings: human respiratory syncytial virus, A2, Vero 76, 120 h
row,SMILES,EC50 [µM]
1,FC(F)(F)c1cccc(/N=N/N2CCCC2)c1,> 100
2,O=c1cccc2n1CC1CC2CN(/N=N/c2cccc([N+](=O)[O-])c2)C1 (stereo unspecified),≥ 90
3,CCOC(=O)N1CCN(/N=N/c2ccccc2)CC1,> 90
4,Brc1cccc(/N=N/N2CCCC2)c1,> 100
5,Clc1ccc(/N=N/N2CCCC2)cc1,> 100
6,Brc1ccc(/N=N/N2CCCC2)cc1,> 100
7,c1ccc(/N=N/N2CCN(c3ccccc3)CC2)cc1,8

# Tested on: Human alphaherpesvirus 1
# Experiment: Antiviral activity against HSV1 infected in Vero-76 cells after 3 days by plaque reduction assay
# Format: functional, organism-based
# Settings: Human alphaherpesvirus 1, Vero 76, 72 h
row,SMILES,EC50 [µM]
1,FC(F)(F)c1cccc(/N=N/N2CCCC2)c1,> 100
2,O=c1cccc2n1CC1CC2CN(/N=N/c2cccc([N+](=O)[O-])c2)C1 (stereo unspecified),> 90
3,CCOC(=O)N1CCN(/N=N/c2ccccc2)CC1,> 90
4,Brc1cccc(/N=N/N2CCCC2)c1,> 100
5,Clc1ccc(/N=N/N2CCCC2)cc1,> 100
6,Brc1ccc(/N=N/N2CCCC2)cc1,> 100
7,c1ccc(/N=N/N2CCN(c3ccccc3)CC2)cc1,> 100

# Tested on: not listed separately
# Experiment: Cytotoxicity against hamster BHK21 cells assessed as reduction in cell viability after 48 to 96 hrs by MTT assay
# Format: cell-based, Mesocricetus auratus, BHK-21
# Settings: bhk-21
# How it was run: as §1
row,SMILES,CC50 [µM]
1,FC(F)(F)c1cccc(/N=N/N2CCCC2)c1,> 100
2,O=c1cccc2n1CC1CC2CN(/N=N/c2cccc([N+](=O)[O-])c2)C1 (stereo unspecified),> 100
3,CCOC(=O)N1CCN(/N=N/c2ccccc2)CC1,> 100
4,Brc1cccc(/N=N/N2CCCC2)c1,> 100
5,Clc1ccc(/N=N/N2CCCC2)cc1,> 100
6,Brc1ccc(/N=N/N2CCCC2)cc1,> 100
7,c1ccc(/N=N/N2CCN(c3ccccc3)CC2)cc1,> 100

# Tested on: Poliovirus 1
# Experiment: Antiviral activity against Human poliovirus 1 strain Sabin after 2 days by plaque reduction assay
# Format: functional
# Settings: Enterovirus C, 48 h
row,SMILES,EC50 [µM]
1,FC(F)(F)c1cccc(/N=N/N2CCCC2)c1,> 100
2,O=c1cccc2n1CC1CC2CN(/N=N/c2cccc([N+](=O)[O-])c2)C1 (stereo unspecified),> 90
3,CCOC(=O)N1CCN(/N=N/c2ccccc2)CC1,> 90
4,Brc1cccc(/N=N/N2CCCC2)c1,> 100
5,Clc1ccc(/N=N/N2CCCC2)cc1,42
6,Brc1ccc(/N=N/N2CCCC2)cc1,51
7,c1ccc(/N=N/N2CCN(c3ccccc3)CC2)cc1,> 100

# Tested on: Human immunodeficiency virus 1
# Experiment: Antiviral activity against HIV1 infected in human MT4 cells assessed as inhibition of virus-induced cytopathicity after 4 days by MTT assay
# Format: functional, organism-based
# Settings: not given
row,SMILES,inhibition
1,FC(F)(F)c1cccc(/N=N/N2CCCC2)c1,inactive
2,O=c1cccc2n1CC1CC2CN(/N=N/c2cccc([N+](=O)[O-])c2)C1 (stereo unspecified),inactive
3,CCOC(=O)N1CCN(/N=N/c2ccccc2)CC1,inactive
4,Brc1cccc(/N=N/N2CCCC2)c1,inactive
5,Clc1ccc(/N=N/N2CCCC2)cc1,inactive
6,Brc1ccc(/N=N/N2CCCC2)cc1,inactive
7,c1ccc(/N=N/N2CCN(c3ccccc3)CC2)cc1,inactive

# Tested on: Vesicular stomatitis virus
# Experiment: Antiviral activity against Vesicular stomatitis virus after 2 days by plaque reduction assay
# Format: functional, organism-based
# Settings: not given
row,SMILES,Activity
1,FC(F)(F)c1cccc(/N=N/N2CCCC2)c1,inactive
2,O=c1cccc2n1CC1CC2CN(/N=N/c2cccc([N+](=O)[O-])c2)C1 (stereo unspecified),inactive
3,CCOC(=O)N1CCN(/N=N/c2ccccc2)CC1,inactive
4,Brc1cccc(/N=N/N2CCCC2)c1,inactive
5,Clc1ccc(/N=N/N2CCCC2)cc1,inactive
6,Brc1ccc(/N=N/N2CCCC2)cc1,inactive
7,c1ccc(/N=N/N2CCN(c3ccccc3)CC2)cc1,inactive

# Tested on: Vaccinia virus
# Experiment: Antiviral activity against Vaccinia virus after 3 days by plaque reduction assay
# Format: functional, organism-based
# Settings: Orthopoxvirus vaccinia
row,SMILES,Activity
1,FC(F)(F)c1cccc(/N=N/N2CCCC2)c1,inactive
2,O=c1cccc2n1CC1CC2CN(/N=N/c2cccc([N+](=O)[O-])c2)C1 (stereo unspecified),inactive
3,CCOC(=O)N1CCN(/N=N/c2ccccc2)CC1,inactive
4,Brc1cccc(/N=N/N2CCCC2)c1,inactive
5,Clc1ccc(/N=N/N2CCCC2)cc1,inactive
6,Brc1ccc(/N=N/N2CCCC2)cc1,inactive
7,c1ccc(/N=N/N2CCN(c3ccccc3)CC2)cc1,inactive
